Active and inactive are the calls of the source. The calls are words filed in the database; no cut-off is given here.
Assays:
[1] = Antitumor activity against human MDA231 cells after 24 to 48 hrs by MTT assay; assay type: functional, cell-based; details: MDA-MB-231
How it was run: (§1)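 MTT read-out. Cells grown at 37 °C in DMEM with 10 mM glucose, 10% fetal calf serum, penicillin/streptomycin and 2 mmol/L glutamine. Seeded at 10^5 cells per well and left 24 h to attach, then compound added over a range of concentrations and cells grown 24 or 48 h. MTT at 1 mg/mL for 2 h at 37 °C in the dark, formazan dissolved in DMSO, OD read at 550 nm. Values are % of vehicle control (0.5% DMSO); IC50 by linear and polynomial regression; triplicate.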

[2] = tested on: SW-620; assay: Antitumor activity against human SW620 cells after 24 to 48 hrs by MTT assay; assay type: functional, cell-based; how it was run: as §1
[3] = tested on: U-937; assay: Antitumor activity against human U937 cells after 24 to 48 hrs by MTT assay; assay type: functional, cell-based; how it was run: as §1
[4] = tested on: Caco-2; assay: Increase in Hsp27 protein expression in human Caco2 cells at 1 uM after 48 hrs by Western blot analysis; assay type: functional, cell-based
How it was run: (§2)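 Caco-2 cells treated for 48 h (1 or 5 μM for Hsp27; 1 μM for cyclin A). Lysed in ice-cold 50 mM Tris, 150 mM NaCl, 10 mM EDTA, 1% Triton with protease inhibitors. Equal protein run on 8–12% SDS-PAGE and transferred to nitrocellulose. Primary antibody overnight in TBS/Tween/1% milk, then HRP secondary; bands detected by ECL.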

[5] = tested on: SF-295; assay: Antitumor activity against human SF295 cells after 24 to 48 hrs by MTT assay; assay type: functional, cell-based; how it was run: as §1
[6] = tested on: MCF7; assay: Cytotoxicity against human MCF7 cells; assay type: functional, cell-based; how it was run: as §1
[7] = tested on: Caco-2; assay: Selectivity index, ratio IC50 for undifferentiated human Caco2 cells to IC50 for differentiated human Caco2 cells; assay type: functional
How it was run: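 Ratio of MTT IC50 in undifferentiated to differentiated Caco-2 cells. MTT conditions: 24 or 48 h exposure, formazan dissolved in DMSO, read at 550 nm, IC50 by regression, triplicate.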

[8] = tested on: Caco-2; assay: Induction of cyclin A expression in human Caco2 cells at 1 uM after 48 hrs by Western blot analysis; assay type: functional; how it was run: as §2
[9] = tested on: COLO 205; assay: Antitumor activity against human COLO205 cells after 24 to 48 hrs by MTT assay; assay type: functional, cell-based; how it was run: as §1
[10] = tested on: Caco-2; assay: Cell cycle arrest in human Caco2 cells assessed as accumulation at G2/M phase at 1 uM after 48 hrs by propidium iodide staining based flow cytometric analysis (reference value: 21%); assay type: functional
[11] = tested on: SK-MEL-28; assay: Antitumor activity against human SK-MEL-28 cells after 24 to 48 hrs by MTT assay; assay type: functional, cell-based; how it was run: as §1
[12] = tested on: Nucleic Acid; assay: Binding affinity to DNA assessed as binding mode index by measuring aromatic signals by DF-STD spectrophotometric analysis; assay type: nucleic-acid assay
How it was run: (§3)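 DF-STD NMR on poly(dG-dC)·poly(dG-dC) in H2O/D2O 9:1 with 100 mM phosphate-buffered saline, pH 7.1. Ligand 1.0 mM; DNA 50 μM as phosphate (20:1 ligand excess). Saturation is centred on the aromatic or low-field aliphatic region for 2 s, with a reference off-resonance at δ −16 ppm and 512 scans. The binding mode index is the relative response of ligand protons to base versus sugar/backbone saturation.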

[13] = tested on: Caco-2; assay: Cell cycle arrest in human Caco2 cells assessed as accumulation at S phase at 1 uM after 48 hrs by propidium iodide staining based flow cytometric analysis (reference value: 36%); assay type: functional
[14] = tested on: Caco-2; assay: Cell cycle arrest in human Caco2 cells assessed as accumulation at G1 phase at 1 uM after 48 hrs by propidium iodide staining based flow cytometric analysis (reference value: 42%); assay type: functional
[15] = tested on: SNB-19; assay: Antitumor activity against human SNB19 cells after 24 to 48 hrs by MTT assay; assay type: functional, cell-based; how it was run: as §1
[16] = tested on: Nucleic Acid; assay: Binding affinity to poly(dG-dC).poly(dG-dC) DNA assessed as compound/DNA complex formation at 1 mM by WaterLOGSY NMR spectrophotometric analysis; assay type: nucleic-acid assay
How it was run: (§4)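 Ligand at 1.0 mM with poly(dG-dC)·poly(dG-dC) at 50 μM (as phosphate groups), a 20:1 ligand excess, in H2O/D2O 9:1 with 100 mM phosphate-buffered saline, pH 7.1. Water suppressed by DPFGSE. STD effects taken relative to a reference spectrum with off-resonance saturation at δ −16 ppm, 2 s saturation, typically 512 scans. WaterLOGSY spectra recorded with and without DNA.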

[17] = tested on: MCF7; assay: Drug uptake in human MCF7 cells assessed as nuclear localization at 50 nM after 30 mins by confocal microscopic analysis; assay type: ADME, cell-based; details: mcf7, 0.5 h, 0.05 µM
How it was run: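 Imaging in MCF-7 cells by confocal microscopy with 50 nM labeled compound. Cells fixed in paraformaldehyde for 30 min at 4 °C, permeabilized with Triton X-100 for 30 min at 4 °C, and nuclei stained with Hoechst 33342. Images taken with a 63× oil objective.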

[18] = tested on: HT-29; assay: Antitumor activity against human HT-29 cells after 24 to 48 hrs by MTT assay; assay type: functional, cell-based; how it was run: as §1
[19] = Antitumor activity against human IGROV cells after 24 to 48 hrs by MTT assay; assay type: functional, cell-based
How it was run: as §1, with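 “nm.” for “nm. Values are % of vehicle control (0.5% DMSO); IC50 by linear and polynomial regression; triplicate.”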

[20] = species: Homo sapiens; assay: Inhibition of human topoisomerase 2-mediated relaxation of supercoiled pBR322 DNA relaxation after 6 mins by agarose gel electrophoresis
[21] = tested on: Nucleic Acid; assay: Binding affinity to DNA assessed as binding mode index by measuring aliphatic signals by DF-STD spectrophotometric analysis; assay type: nucleic-acid assay; how it was run: as §3
[22] = tested on: Caco-2; assay: […] of cell differentiation in human Caco2 cells assessed as increase in ALP activity at 10 uM after 48 hrs; assay type: functional; set-up: scale not given: the % may be the effect or the level left
How it was run: (§5)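 Caco-2 cells cultured 48 h with 0, 1, 5 or 10 μM compound. Attached and floating cells washed and lysed in 0.25% sodium deoxycholate. ALP activity measured with a diagnostic ALP reagent and protein by Bradford microassay. Activity expressed as units per mg protein, as a differentiation marker.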

[23] = tested on: Caco-2; assay: Increase in Hsp27 protein expression in human Caco2 cells at 5 uM after 48 hrs by Western blot analysis; assay type: functional, cell-based; how it was run: as §2
[24] = tested on: Caco-2; assay: Antitumor activity against human differentiated Caco2 cells after 24 to 48 hrs by MTT assay; assay type: cell-based; how it was run: as §1
[25] = tested on: Nucleic Acid; assay: Binding affinity to poly(dG-dC).poly(dG-dC) DNA assessed as compound/DNA complex formation at 1 mM by STD NMR spectrophotometric analysis; assay type: nucleic-acid assay; how it was run: as §4
[26] = tested on: MDA-MB-435; assay: Antitumor activity against human MDA-MB-435 cells after 24 to 48 hrs by MTT assay; assay type: functional, cell-based
How it was run: as §1, with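 “nm.” for “nm. Values are % of vehicle control (0.5% DMSO); IC50 by linear and polynomial regression; triplicate.”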

[27] = tested on: Caco-2; assay: Antitumor activity against human undifferentiated Caco2 cells after 24 to 48 hrs by MTT assay; assay type: functional, cell-based; how it was run: as §1
[28] = Cardiotoxicity in rat H9c2 cells assessed as cell viability at 1 uM up to 120 hrs by MTT assay; assay type: toxicity, cell-based; details: read-out: Activity
How it was run: (§6)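 Rat H9C2 cardiomyoblasts, passages 4–10, grown at 37 °C in DMEM with FBS, glutamine and penicillin/streptomycin. Plated at 2000 cells/well in quadruplicate and given compound at 1 μM for the indicated times. MTT reagent added for 2 h in the incubator, then absorbance read at 570 nm. Data are mean ± SD.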

[29] = tested on: Caco-2; assay: Increase in Hsp27 protein expression in human Caco2 cells after 48 hrs by Western blot analysis; assay type: functional, cell-based; how it was run: as §2
[30] = tested on: Caco-2; assay: […] of cell differentiation in human Caco2 cells assessed as increase in ALP activity at 5 uM after 48 hrs; assay type: functional; set-up: scale not given: the % may be the effect or the level left; how it was run: as §5
[31] = tested on: Caco-2; assay: […] of cell differentiation in human Caco2 cells assessed as increase in ALP activity at 1 uM after 48 hrs; assay type: functional; set-up: scale not given: the % may be the effect or the level left; how it was run: as §5
[32] = species: Homo sapiens; assay: Inhibition of human topoisomerase 2-mediated relaxation of supercoiled pBR322 DNA relaxation at 10 uM after 6 mins by agarose gel electrophoresis
How it was run: (§7)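 Compound at 5 or 10 μM. Run 6 min at 37 °C and stopped with EDTA/SDS/glycerol dye. Products run on 1% agarose in 0.5× TBE at 4 V/cm for 1 h, stained with ethidium bromide, bands quantified.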

[33] = species: Homo sapiens; assay: Inhibition of human topoisomerase 2-mediated relaxation of supercoiled pBR322 DNA relaxation at 5 uM after 6 mins by agarose gel electrophoresis; how it was run: as §7
[34] = species: Homo sapiens; assay: Inhibition of human topoisomerase 2-mediated relaxation of supercoiled pBR322 DNA relaxation at 0.04 to 0.92 uM after 6 mins by agarose gel electrophoresis
[35] = tested on: H9c2; assay: Cardiotoxicity in rat H9c2 cells at 1 uM measured up to 120 hrs by MTT assay; assay type: toxicity, cell-based; details: h9c2, 120 h; how it was run: as §6

IC50 [2] [µM] | IC50 [3] [µM] | IC50 [9] [µM] | IC50 [11] [µM] | Activity [16] | IC50 [18] [µM] | IC50 [24] [µM] | Activity [25] | IC50 [27] [µM] | SMILES | IC50 [1] [µM] | IC50 [5] [µM] | Activity [8] | Activity [10] [%] | Activity [13] [%] | Activity [14] [%] | IC50 [15] [µM] | also measured
2.3 | 7 |  |  |  |  |  |  |  | NCC(=O)Nc1csc2c1C(=O)c1ccccc1C2=O | 6.2 |  |  |  |  |  |  | 
5.9 | 9.8 |  |  |  |  |  |  |  | CN(C)CCNC(=O)Nc1csc2c1C(=O)c1ccccc1C2=O | 8.7 |  |  |  |  |  |  | 
1.5 | 1.1 | 0.9 | 0.6 | Active | 0.8 | 4.1 | Active | 1 | CCN(CC)CCC(=O)Nc1csc2c1C(=O)c1ccccc1C2=O.Cl | 2.5 | 0.6 | inactive | 28 | 41 | 29 | 0.7 | Activity [4]: Active; IC50 [6]: 0.5 µM; Ratio IC50 [7]: 0.25; Activity [12]: 1.35; Drug uptake [17]: Active; IC50 [19]: 2.5 µM; inhibition [20]: Dose-dependent effect; Activity [21]: 0.86; Activity [22]: >180%; Activity [23]: inactive; IC50 [26]: 0.5 µM; viability at 120 h, 1 µM [28]: 74%
0.6 | 1.3 | 1.1 | 0.3 | Active | 0.5 | 3.8 | Active | 0.8 | CN(C)CCNCCC(=O)Nc1csc2c1C(=O)c1ccccc1C2=O.Cl.Cl | 2 | 0.6 | 43% | 26 | 53 | 20 | 0.9 | IC50 [6]: 0.6 µM; Ratio IC50 [7]: 0.21; Activity [12]: 1.01; Drug uptake [17]: Active; Activity [29]: Dose-dependent effect; IC50 [19]: 2 µM; inhibition [20]: Dose-dependent effect; Activity [21]: 0.9; Activity [30]: >180%; IC50 [26]: 0.5 µM; Activity [31]: 35%; viability at 120 h, 1 µM [28]: 76%
2.1 | 4 |  |  |  |  |  |  |  | CN(C)CCNCC(=O)Nc1csc2c1C(=O)c1ccccc1C2=O | 4.9 |  |  |  |  |  |  | 
30.5 | > 40 |  |  | inactive |  |  | inactive |  | N[C@@H](Cc1ccccc1)C(=O)Nc1csc2c1C(=O)c1ccccc1C2=O.O=C(O)C(F)(F)F | > 40 |  | inactive | 18 | 44 | 37 |  | inhibition [32]: inactive; inhibition [33]: inactive
6.5 | 10.1 |  |  |  |  |  |  |  | CCCNC(=O)Nc1csc2c1C(=O)c1ccccc1C2=O | 9.5 |  |  |  |  |  |  | 
10.8 | 4.3 |  |  |  |  |  |  |  | O=C(CN1CCOCC1)Nc1csc2c1C(=O)c1ccccc1C2=O | 7.1 |  |  |  |  |  |  | 
12.4 | 9.1 |  |  |  |  |  |  |  | C[C@H](N)C(=O)Nc1csc2c1C(=O)c1ccccc1C2=O | > 40 |  |  |  |  |  |  | 
0.12 | 0.93 | 1.5 | 0.6 |  | 1.1 | 0.6 |  | 6.7 | COc1cccc2c1C(=O)c1c(O)c3c(c(O)c1C2=O)C[C@@](O)(C(=O)CO)C[C@@H]3O[C@H]1C[C@H](N)[C@H](O)[C@H](C)O1 [DOXORUBICIN] | 1.13 | 4.4 |  |  |  |  | 0.8 | inhibition [32]: Active; inhibition [33]: Active; inhibition [34]: Active; Activity [35]: Toxic
